ChEMBL document CHEMBL4513216, “Probing the Open Global Health Chemical Diversity Library for Multistage-Active Starting Points for Next-Generation Antimalarials” (ACS Infect Dis, 2020)

Test: Toxicity liver stage against HepG2, at 10uM
Format: cell-based
Parameters: test concentration 10 uM, cell line HepG2-A16-CD81EGFP
Conditions: human, HepG2-A16-CD81EGFP cells; read-out: INHIBITION
How it was run: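 Uninfected HepG2-A16-CD81EGFP cells, 3 × 10^3 per well, 1536-well, plated on prespotted compound at 10 μM final, parasite-free screening media added to match infected plates; puromycin 10 μM positive, DMSO 0.5% negative; run in parallel with 48 h PbLuc assay at 37 °C, 5% CO2; viability by CellTiter-Glo luminescence, normalized to controls.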

| Structure (SMILES) | cytotoxicity at 10 µM [%] |
| --- | --- |
| COc1c(C)cnc(CN2CCC(N(C)S(C)(=O)=O)CC2)c1C | 0.141 |
| CC(C)c1nc(C2CCCN2CCc2ccccn2)no1 (configuration not stated) | 3.38 |
| O=C1C[C@H]2[C@@H](CCN2C(=O)Cc2cccs2)N1CC1CC1 | 3.2 |
| O=C(NCc1cccs1)NCC(O)(c1cccs1)C1CC1 (configuration not stated) | 1.66 |
| O=C(CCNc1ncccn1)NCc1csc(Br)c1 | 5.15 |
| COC(=O)C1CCN(c2cc(C)nc(-c3ccncc3)n2)CC1 | 2.76 |
| CS(=O)(=O)N1CCO[C@@H]2CCN(C(=O)c3cccs3)CC[C@H]21 | -2.35 |
| FC(F)(F)CN1CCC(CNc2nc3ccccc3o2)C1 (configuration not stated) | 2.7 |
| Cc1noc(C)c1CSCc1csc(CS(C)(=O)=O)n1 | -17 |
| CCC(O)CN1CCN(C(=O)c2cc3ccccc3n2CC)CC1 (configuration not stated) | -0.579 |
| Cc1nnc(CN(C)C(=O)C(CC(C)C)N2CCCCC2=O)n1C (configuration not stated) | -1.88 |
| Cc1ccc([C@H]2CN(CCO)C[C@@H]2NC(=O)CN2CCCCC2=O)o1 | 2.1 |
| CN1CCC(c2nnc3n2CCN(S(=O)(=O)c2ccccc2)C3)CC1 | -2.02 |
| Cc1cc(-c2cnc(N3CCCC(C)C3)nc2-c2cccnc2C)on1 (configuration not stated) | 7.85 |
| CCOCC1CN(CC2CC2)Cc2nn(CC3CC3)cc21 (configuration not stated) | 0.748 |
| Cc1ccc(NC2CCN(C(=O)CCn3nc(C)cc3C)CC2)nn1 | -9.66 |
| COc1c(NC(=O)N(C)CCOc2ccccc2)c(C)nn1C | 19.2 |
| CC(C)c1nc(N2CC[C@@H](N(C)CCc3ccccn3)[C@H](O)C2)no1 | -0.662 |
| NC(=O)c1ccc(-n2ccnc2C2CC2)cc1N1CCCC1 | -3.82 |
| Cc1cc(-c2cc(F)ccc2C(=O)O)nc(C2CCCCN2C(C)C)n1 (configuration not stated) | -3.42 |
| COc1ccccc1OCCC(=O)NC1CCc2nc(C)cn2C1 (configuration not stated) | -7.05 |
| CO[C@@H]1CN(c2ccccc2)S(=O)(=O)[C@@]12CCN(CC1CC1)C2 | 1.84 |
| CSCCCN1CC[C@@H](NC(=O)c2cnccn2)[C@H](O)C1 | -14.6 |

| Structure (SMILES) | cytotoxicity at 10 µM [%] |
| --- | --- |
| COc1cccc(C2(CNC(C)c3nnc(C)o3)CCCC2)c1 (configuration not stated) | -1.64 |
| COc1ccccc1CC(=O)NCc1ccnc(NC2CC2)c1 | -4.06 |
| COc1ncc(NCc2cc(C#N)cs2)cc1C(N)=O | 3.8 |
| CCNc1nc(C)c(C(=O)N(C)Cc2noc(C)n2)s1 | 2.43 |
| Cc1ccc(C(=O)N2CC[C@H](Oc3cccnc3C)[C@@H](O)CC2)s1 | -5.58 |
| CN(C)C(=O)COC[C@@H]1CC[C@H]2[C@H](CCN2c2ccccn2)O1 | 10 |
| O=C(c1cc2c(F)cccc2[nH]1)N1CCC(Nc2cccnn2)CC1 | -19.3 |
| Cc1cc(N2CCCN(CCc3ccccc3)CC2)ccn1 | -3.67 |
| COCc1nc(C(=O)NS(=O)(=O)c2ccc(Cl)cc2F)cs1 | 8.13 |
| O=C(c1cccn1Cc1cccs1)N1CCCC1Cn1cccn1 (configuration not stated) | -7.52 |
| CC(C)(C)c1nnc2n1C(C(=O)N1CCOCC1)CC2 (configuration not stated) | 1.52 |
| Cc1ccc(-c2csc3c(=O)[nH]c(N4CCCC(C(=O)O)C4)nc23)cc1 (configuration not stated) | -68 |
| O=C1CCCC2=Nc3nonc3NC(c3ccccc3Cl)C12 (configuration not stated) | 18.5 |
| O=C(c1ccn(-c2ccccc2)n1)N1CCCC(n2cccn2)C1 (configuration not stated) | -10.8 |
| COCCCn1ccc(NS(=O)(=O)c2cc(C)c(F)cc2F)n1 | 20.1 |
| CCc1nc(C)sc1CN1CC[C@](O)(CC)[C@H](O)C1 | -5.61 |
| CN1CCN(CC[C@@H]2CC[C@H](O)[C@@H](C(=O)Nc3ccccc3)O2)CC1 | -7.1 |
| Cc1n[nH]c(C)c1CNC(=O)CSCc1ccccc1Cl | -4.02 |
| COc1cc(Cl)c(NC(=O)c2cc3c([nH]c2=O)CCCC3=O)cc1OC | -5.21 |
| CN1CCN(Cc2ccncc2)C(=O)C12CCN(c1nccs1)CC2 | -2.82 |
| CN1CCCN(C(=O)c2cc3c(s2)CCN3C(=O)c2ccccc2)CC1 | 1.05 |
| CC(C)n1ncc2c1NC(=O)CC2c1ccccc1Cl (configuration not stated) | 33.5 |
| Cn1ccc(C(=O)NC2CCN(c3ncccn3)CC2)cc1=O | -7.32 |

| Structure (SMILES) | cytotoxicity at 10 µM [%] |
| --- | --- |
| Cn1ncc2c1NC(=O)CC2c1cc(Cl)ccc1F (configuration not stated) | 78.6 |
| CN(C)C(=O)C1CCC2(CCNCC2)C1 (configuration not stated) | 8.59 |
| COCCN1C[C@H]2CC[C@@]3(N=C(C)N(CC4CC4)C3=O)[C@H]2C1 | -7.5 |
| CCn1cc(-c2cc(C(F)F)n3nc(CCC(=O)O)nc3n2)cn1 | -2.78 |
| CC(=O)N1CCC2(CCN(C(=O)c3ccc(Cl)c(C(F)(F)F)c3)CC2)C1 | -4.48 |
| O=C(NCc1cc[nH]n1)NCC(O)c1ccc(F)c(F)c1 (configuration not stated) | -21 |
| CCCn1nnnc1CSc1nccn1CC | -5.15 |
| CCc1ccsc1C(=O)N1CCN(C(=O)c2ccc(C)o2)CC1 | 6.98 |
| NC(=O)Cn1cc(NC(=O)N2CCCC(O)C2)cn1 (configuration not stated) | -10.1 |
| O=C(NS(=O)(=O)c1cc(Cl)sc1Cl)c1cccc2c1OCCO2 | 5.32 |
| c1cnc(Nc2cc(CCC3CCCNC3)ccn2)cn1 (configuration not stated) | -7.58 |
| CC(=O)N1CCC(CCNC(C)Cc2ccc(F)cc2)CC1 (configuration not stated) | -11.4 |
| CC(C)(C)OC(=O)NCC1CCN(C(=O)c2ccc(F)cc2F)C1 (configuration not stated) | 11.5 |
| O=c1cc(Cn2ccnc2)nc2n1CCCN(Cc1ccncc1)C2 | -0.559 |
| NC(=O)C(NCCc1ccc(Cl)s1)c1ccccc1 (configuration not stated) | 6.13 |
| O=S(=O)(c1cccc(F)c1)N1CCCCC1c1ccn[nH]1 (configuration not stated) | 0.692 |
| CC(C)NC(=O)N1CCc2onc(C(=O)Nc3cccnc3)c2C1 | 4.32 |
| Cc1ccc(-c2nnc(C(C)N3CCn4c(C)nnc4C3)o2)cc1 (configuration not stated) | -7.33 |
| CCN1CCOCC12CCN(c1nccs1)CC2 | -107 |
| Cc1cc(C)nc(N2CCN(Cc3nccn3C)CC2)n1 | -20.9 |
| O=C(NCCNc1ncccn1)C1CCN(C(=O)c2ccoc2)CC1 | -12.6 |
| COc1cc(C(=O)NC(C)(C)CN2CCN(C)CC2)c2ccccc2n1 | -1.41 |
| CCCN1CCCN(CCCOc2cccc(C#N)c2)CC1 | 18 |

| Structure (SMILES) | cytotoxicity at 10 µM [%] |
| --- | --- |
| NC1CCC(NC(=O)c2ccc3nc(-c4ccc(F)cc4)cn3c2)CC1 (configuration not stated) | -17.7 |
| Cc1nn(C)c(N(C)C)c1CNCC(O)c1ccccc1F (configuration not stated) | -7.9 |
| NCC1[C@H]2CN(Cc3ccccc3)C[C@@H]12 (some centres not stated) | 4.78 |
| C1CCc2nnc(CNc3nc(C4CC4)nc4c3CCNCC4)n2CC1 | -7.39 |
| Cc1nc(O)cc(CN2C[C@H](NC(=O)C3CCC3)[C@@H](C3CC3)C2)n1 | 0.675 |
| CCC(CNC(=O)OC)(OC)c1ccccc1 (configuration not stated) | 1.37 |
| Cc1c(CN2CCCC2(C)C(=O)NC2CCCC2)cnn1C (configuration not stated) | 1.05 |
| Cc1cnc(CCNC(=O)NCCc2ccc(O)cc2)s1 | -0.276 |
| COc1ccc2[nH]nc(CN3CCC(C(=O)N4CCCCC4)CC3)c2c1 | -2.03 |
| CCc1nc(C2CCCN2C(=O)c2ncoc2CC)no1 (configuration not stated) | -12.8 |
| CCN1CCCC(c2c(-c3ccccc3)ncn2CCc2c[nH]cn2)C1 (configuration not stated) | -10.9 |
| CC(C)N(C)S(=O)(=O)c1ccc2c(c1)CCN(C(=O)c1cnccn1)C2 | -6.17 |
| CS(=O)(=O)NC1CCN(C(=O)c2cc3ccccc3s2)C1 (configuration not stated) | 6.65 |
| O=C(C1CCC1)N1C2CCC(O)(CC2)C1CN1CCOCC1 (configuration not stated) | -1.63 |
| CC(C)OCc1noc(C2CCCOC2)n1 (configuration not stated) | 5.31 |
| CCOc1ccc(OCCN2CCC(N3CCNC3=O)CC2)cc1 | 41.3 |
| CN1CCN(CCCNC(=O)C2CCCCC2)CC1 | -1.82 |
| CCn1cc(S(=O)(=O)Nc2nc3c(s2)CC(C)CC3)cn1 (configuration not stated) | 9.88 |
| O=C1CCCN1Cc1nnn2c1CN(c1ncccn1)CCC2 | -0.0499 |
| CCN1CCN(c2ccc(NC(C)c3nc(C(C)C)no3)c(C)c2)CC1 (configuration not stated) | -10 |
| Cc1cc(C)n(CC(=O)NC(Cc2ccsc2)c2ccccn2)c(=O)n1 (configuration not stated) | -1.91 |
| COC(=O)N1CCCC(C(=O)Nc2ccccc2CN2CCCC2)C1 (configuration not stated) | -9.07 |
| CCCN1CCCC2(CCN(S(=O)(=O)c3cccnc3)C2)C1=O (configuration not stated) | -2.3 |

| Structure (SMILES) | cytotoxicity at 10 µM [%] |
| --- | --- |
| O=C(NCc1cccs1)C1CCN(c2cc(-n3ccnc3)ncn2)CC1 | -3.27 |
| CC(C)CN(Cc1ccccn1)Cc1ccccc1OCC(=O)O | -12.7 |
| CC1CN(CC(=O)Nc2nccs2)CCN1Cc1nccn1C (configuration not stated) | -15.4 |
| c1cncc(CN2CC[C@H]3O[C@@H](COCC4CCOCC4)CC[C@H]32)c1 | -73.5 |
| CNC(=O)c1cccc(NC(=O)NCc2ccccc2)c1C | -1.67 |
| Cc1nc(-c2ccccc2)sc1C(=O)N(C1CC1)C1CC(=O)NC1=O (configuration not stated) | 2.78 |
| Cn1nccc1CN1CCCC(COc2ccccc2F)C1 (configuration not stated) | -9.54 |
| O=C1CC(c2ccccc2)C2(CCN(Cc3ccncc3)CC2)N1 (configuration not stated) | -4.72 |
| CC(C)c1nn2c(-c3cnn(C)c3)nnc2s1 | -8.75 |
| COCCC1(CO)CCCN(CCCc2ccccc2)C1 (configuration not stated) | -1.4 |
| O=C(c1ccc[nH]1)N1CCC(c2nccn2Cc2ccncc2)CC1 | -16.8 |
| COc1cc(CNC(=O)Nc2nncs2)ccc1O | -6.29 |
| COCc1cncc2c1CCN(C(=O)c1ccoc1C)C2 | -81.1 |
| Cc1nc(NC(=O)C(C)S(C)(=O)=O)sc1Cc1ccc(F)cc1 (configuration not stated) | 4.52 |
| Cc1n[nH]cc1CNC(C(=O)N1CCCCC1)c1ccccc1 (configuration not stated) | 8.37 |
| Cc1cnc(C(=O)N2CCCCC2c2ccc(CN(C)C)cc2)cn1 (configuration not stated) | -2.46 |
| Cn1cc(C2CCCN2C(=O)c2ccc(Br)o2)cn1 (configuration not stated) | -3.32 |
| CN(Cc1cc(C2CC2)on1)C(=O)CN1CC(c2ccccc2)CC1=O (configuration not stated) | -6.72 |
| CN1CCCN(C(=O)NCc2ccccc2Cn2cncn2)CC1 | 3.58 |
| COc1cccc(CC2(CO)CCCN(c3nccs3)C2)c1 (configuration not stated) | -4.59 |
